Calls of active or inactive are those of the source. The calls are words filed in the database; no cut-off is given here.
Key:
[1] = biological target: T1, Beta-2 adrenergic receptor (Homo sapiens, UniProt P07550); assay: Agonist activity at human beta2 adrenergic receptor in human BEAS-2B cells by cAMP accumulation assay; type: functional, cell-based
[2] = biological target: Beta-1 adrenergic receptor (Homo sapiens, UniProt P08588); assay: Agonist activity at human beta1 adrenergic receptor expressed in cells by cAMP accumulation assay; type: functional, cell-based
Chain of Beta-1 adrenergic receptor (P08588 whole entry): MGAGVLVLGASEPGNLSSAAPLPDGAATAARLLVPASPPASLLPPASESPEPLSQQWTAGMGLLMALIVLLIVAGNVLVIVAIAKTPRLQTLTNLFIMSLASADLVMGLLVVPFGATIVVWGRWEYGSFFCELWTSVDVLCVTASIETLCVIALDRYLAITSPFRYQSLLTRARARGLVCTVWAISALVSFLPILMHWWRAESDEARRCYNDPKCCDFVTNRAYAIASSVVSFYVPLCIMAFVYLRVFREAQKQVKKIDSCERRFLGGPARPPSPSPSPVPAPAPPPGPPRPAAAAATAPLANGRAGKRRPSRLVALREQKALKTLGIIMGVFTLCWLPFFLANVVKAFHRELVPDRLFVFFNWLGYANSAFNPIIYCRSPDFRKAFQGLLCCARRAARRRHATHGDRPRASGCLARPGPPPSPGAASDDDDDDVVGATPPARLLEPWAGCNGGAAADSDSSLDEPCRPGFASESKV

[3] = biological target: T1, Beta-2 adrenergic receptor; assay: Displacement of [3H]dihydroalprenolol from human beta2 adrenergic receptor expressing cell membrane by competition binding assay
[4] = biological target: T1, Beta-2 adrenergic receptor; assay: Agonist activity at human beta2 adrenergic receptor expressed in cells by cAMP accumulation assay; type: functional, cell-based
Homo sapiens [5] = species on record: Homo sapiens; assay: Selectivity ratio of Ki for human beta1 adrenergic receptor to Ki for human beta2 adrenergic receptor
In short: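 Competition binding used [3H]dihydroalprenolol as tracer on plasma membranes from cells expressing recombinant human β1- or β2-adrenoceptors. Selectivity is the ratio β1 Ki/β2 Ki.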

[6] = biological target: Beta-3 adrenergic receptor (Homo sapiens, UniProt P13945); assay: Agonist activity at human beta3 adrenergic receptor expressed in cells by cAMP accumulation assay; type: functional, cell-based
Chain of Beta-3 adrenergic receptor (P13945 whole entry): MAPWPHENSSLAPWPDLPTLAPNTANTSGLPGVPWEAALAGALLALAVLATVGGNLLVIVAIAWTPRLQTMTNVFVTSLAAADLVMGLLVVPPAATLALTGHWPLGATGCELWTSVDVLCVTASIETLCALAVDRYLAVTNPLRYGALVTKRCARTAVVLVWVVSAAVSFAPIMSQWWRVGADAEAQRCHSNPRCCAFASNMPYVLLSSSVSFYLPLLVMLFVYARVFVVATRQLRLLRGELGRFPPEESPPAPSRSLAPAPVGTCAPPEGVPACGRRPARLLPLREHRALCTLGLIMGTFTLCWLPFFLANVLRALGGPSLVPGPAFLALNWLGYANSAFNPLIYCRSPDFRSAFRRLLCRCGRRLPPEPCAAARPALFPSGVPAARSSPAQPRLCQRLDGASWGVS
In short: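 cAMP accumulation read-out in a recombinant cell line heterologously expressing the human β3-adrenoceptor.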

Cavia porcellus [7] = assay: Bronchoprotection activity against acetylcholine-induced guinea pig bronchoconstriction model at 1 to 100 ug/ml administered as nebulized dosing measured after 72 hrs; type: functional, organism-based
In short: (§1)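 Guinea pigs received the compound by nebulizer, and testing took place 72 h after treatment. Pulmonary resistance was measured by head-out plethysmograph in anesthetized, spontaneously breathing animals. Bronchoconstriction was induced by increasing intravenous acetylcholine doses. The ACh dose doubling baseline resistance (PD2) was calculated.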

[8] = Clearance in rat; type: ADME, organism-based; settings: in vivo
[9] = Oral bioavailability in dog; type: ADME, organism-based, Canis lupus familiaris; settings: in vivo
[10] = biological target: T2, Muscarinic acetylcholine receptor M2 (Homo sapiens, UniProt P08172); assay: Inhibition of muscarinic acetylcholine receptor M2 (unknown origin)
T2 sequence (P08172 whole entry): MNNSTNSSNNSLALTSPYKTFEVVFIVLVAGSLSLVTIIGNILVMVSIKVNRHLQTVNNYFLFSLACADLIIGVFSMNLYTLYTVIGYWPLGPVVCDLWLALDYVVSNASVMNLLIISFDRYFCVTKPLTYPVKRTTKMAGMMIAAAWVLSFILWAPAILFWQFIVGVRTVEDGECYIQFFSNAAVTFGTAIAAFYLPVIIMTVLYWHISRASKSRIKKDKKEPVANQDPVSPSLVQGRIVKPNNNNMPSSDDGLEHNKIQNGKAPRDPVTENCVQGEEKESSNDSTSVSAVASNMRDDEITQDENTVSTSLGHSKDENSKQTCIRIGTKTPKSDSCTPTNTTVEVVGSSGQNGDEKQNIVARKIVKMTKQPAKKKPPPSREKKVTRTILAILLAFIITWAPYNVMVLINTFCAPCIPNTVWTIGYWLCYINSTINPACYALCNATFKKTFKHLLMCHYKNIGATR

Cavia porcellus [11] = assay: Bronchoprotection activity against acetylcholine-induced guinea pig bronchoconstriction model administered as nebulized dosing measured after 72 hrs; type: functional, organism-based; in short: as §1
[12] = Oral bioavailability in rat; type: ADME, organism-based; settings: in vivo
hERG (KCNH2) = hERG (KCNH2) (Homo sapiens, UniProt Q12809); assay: Inhibition of human ERG at 40 nM
Chain of hERG (KCNH2) (Q12809 whole entry): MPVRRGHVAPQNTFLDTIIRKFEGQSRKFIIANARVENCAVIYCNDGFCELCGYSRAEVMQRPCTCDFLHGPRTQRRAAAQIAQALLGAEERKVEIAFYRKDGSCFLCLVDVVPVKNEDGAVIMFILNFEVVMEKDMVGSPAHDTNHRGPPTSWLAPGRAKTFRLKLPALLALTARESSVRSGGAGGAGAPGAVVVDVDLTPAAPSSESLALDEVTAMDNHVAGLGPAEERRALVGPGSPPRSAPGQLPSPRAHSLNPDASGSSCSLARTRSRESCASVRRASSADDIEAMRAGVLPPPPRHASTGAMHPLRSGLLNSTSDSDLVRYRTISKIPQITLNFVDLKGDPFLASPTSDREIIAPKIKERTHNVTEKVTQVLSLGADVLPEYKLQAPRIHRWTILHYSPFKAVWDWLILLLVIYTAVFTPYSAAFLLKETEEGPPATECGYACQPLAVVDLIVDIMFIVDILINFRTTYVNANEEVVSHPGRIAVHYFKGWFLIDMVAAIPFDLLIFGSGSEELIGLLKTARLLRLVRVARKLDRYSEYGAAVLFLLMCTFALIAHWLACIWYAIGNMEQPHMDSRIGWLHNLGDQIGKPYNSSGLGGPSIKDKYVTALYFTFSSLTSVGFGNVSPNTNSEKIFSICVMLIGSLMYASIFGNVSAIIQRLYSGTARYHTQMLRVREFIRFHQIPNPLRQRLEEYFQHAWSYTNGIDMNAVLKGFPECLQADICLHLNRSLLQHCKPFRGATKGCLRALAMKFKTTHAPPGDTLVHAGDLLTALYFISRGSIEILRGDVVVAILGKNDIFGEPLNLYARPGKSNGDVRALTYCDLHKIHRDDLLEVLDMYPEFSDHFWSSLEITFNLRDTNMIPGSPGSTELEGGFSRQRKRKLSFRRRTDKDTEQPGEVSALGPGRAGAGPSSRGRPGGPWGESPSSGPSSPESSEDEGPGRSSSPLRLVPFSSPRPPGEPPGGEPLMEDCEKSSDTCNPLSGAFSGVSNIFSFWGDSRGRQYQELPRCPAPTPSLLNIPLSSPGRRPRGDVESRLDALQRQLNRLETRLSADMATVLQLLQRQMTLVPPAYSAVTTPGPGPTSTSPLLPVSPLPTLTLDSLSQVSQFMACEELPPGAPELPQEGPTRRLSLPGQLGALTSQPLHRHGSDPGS

[13] = Clearance in dog; type: ADME, organism-based, Canis lupus familiaris; settings: in vivo
Homo sapiens [14] = species on record: Homo sapiens; assay: Inhibition of muscarinic receptor (unknown origin) at 1 uM
Cavia porcellus [15] = assay: Bronchoprotection activity against acetylcholine-induced guinea pig bronchoconstriction model at >= 30 ug/ml administered as nebulized dosing measured after 72 hrs; type: functional, organism-based; in short: as §1
[16] = Dissociation constant, pKa of the compound; type: physicochemical

T1 sequence (P07550 whole entry): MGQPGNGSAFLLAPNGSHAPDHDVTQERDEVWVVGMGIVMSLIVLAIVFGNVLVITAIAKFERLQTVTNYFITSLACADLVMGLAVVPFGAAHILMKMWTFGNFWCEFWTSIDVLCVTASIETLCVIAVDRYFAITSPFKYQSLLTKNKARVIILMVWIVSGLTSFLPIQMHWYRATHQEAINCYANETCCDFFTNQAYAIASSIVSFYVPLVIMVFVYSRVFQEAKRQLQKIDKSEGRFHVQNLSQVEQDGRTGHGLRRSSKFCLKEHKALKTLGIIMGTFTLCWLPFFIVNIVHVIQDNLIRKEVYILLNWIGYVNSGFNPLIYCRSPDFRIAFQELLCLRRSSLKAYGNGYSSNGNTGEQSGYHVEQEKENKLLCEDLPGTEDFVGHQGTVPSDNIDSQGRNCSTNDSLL

Compound	EC50 [1]	EC50 [2]	Ki [3]	EC50 [4]	Ratio Ki (Homo sapiens [5])	EC50 [6]	Activity (Cavia porcellus [7])	clearance [8]	bioavailability [9]	Ki [10]	Activity (Cavia porcellus [11])	bioavailability [12]	inhibition at 0.04 µM (hERG (KCNH2))	clearance [13]	inhibition (Homo sapiens [14])	Activity (Cavia porcellus [15])	pKa [16]
O=C(NCCOc1ccc(Nc2ccc(CCNC[C@H](O)c3ccc(O)c4[nH]c(=O)ccc34)cc2)cc1)c1ccccc1	1.58 nM	2 nM	10 nM	0.501 nM	13	12.6 nM	–	–	–	–	–	–	–	–	–	–	–
NCCOc1ccc(Nc2ccc(CCNC[C@H](O)c3ccc(O)c4[nH]c(=O)ccc34)cc2)cc1	0.501 nM	7.94 nM	6.31 nM	0.1 nM	64	39.8 nM	–	–	–	–	–	–	–	–	–	–	–
CS(=O)(=O)N1CCN(CCOc2ccc(Nc3ccc(CCNC[C@H](O)c4ccc(O)c5[nH]c(=O)ccc45)cc3)cc2)CC1	6.31 nM	7.94 nM	31.6 nM	0.631 nM	30	31.6 nM	–	–	–	–	–	–	–	–	–	–	–
O=c1ccc2c([C@@H](O)CNCCc3ccc(Nc4ccc(OCCN5CCOCC5)cc4)cc3)ccc(O)c2[nH]1	3.16 nM	12.6 nM	20 nM	0.316 nM	41	50.1 nM	–	–	–	–	–	–	–	–	–	–	–
COc1ccc(Nc2ccc(CCNC[C@H](O)c3ccc(O)c4[nH]c(=O)ccc34)cc2)cc1-c1ccc(CN)cc1	0.501 nM	2.51 nM	1.26 nM	0.1 nM	101	10 nM	Active	–	–	–	–	–	–	–	–	–	–
COc1ccc(Nc2ccc(CCNC[C@H](O)c3ccc(O)c4[nH]c(=O)ccc34)cc2)cc1-c1cccc(CN)c1	0.316 nM	3.98 nM	1.58 nM	0.0794 nM	146	25.1 nM	Active	–	–	–	–	–	–	–	–	–	–
CC(C)(N)COc1ccc(Nc2ccc(CCNC[C@H](O)c3ccc(O)c4[nH]c(=O)ccc34)cc2)cc1-c1ccccc1	0.631 nM	1.58 nM	1 nM	0.0631 nM	140	7.94 nM	–	–	–	–	–	–	–	–	–	–	–
CC(C)(N)COc1ccc(Nc2ccc(CCNC[C@H](O)c3ccc(O)c4[nH]c(=O)ccc34)cc2)cc1	1 nM	6.31 nM	6.31 nM	0.0794 nM	64	63.1 nM	–	6.67 mL/min/kg	5%	631 nM	Dose-dependent effect	1%	7%	40 mL/min/kg	Active	Active	–
NCCCOc1ccc(Nc2ccc(CCNC[C@H](O)c3ccc(O)c4[nH]c(=O)ccc34)cc2)cc1	0.631 nM	7.94 nM	5.01 nM	0.158 nM	95	39.8 nM	–	–	–	–	–	–	–	–	–	–	–
O=CNc1cc([C@@H](O)CNCCc2ccc(NC[C@H](O)c3ccccc3)cc2)ccc1O [MILVETEROL]	–	–	–	–	2910	39.8 nM	–	–	–	–	–	–	–	–	–	–	–
CCOc1ccc(Nc2ccc(CCNC[C@H](O)c3ccc(O)c4[nH]c(=O)ccc34)cc2)cc1	2 nM	–	12.6 nM	0.251 nM	72	–	–	–	–	–	inactive	–	–	–	–	–	–
COc1ccc(Nc2ccc(CCNC[C@H](O)c3ccc(O)c4[nH]c(=O)ccc34)cc2)cc1-c1ccccc1	–	–	6.31 nM	–	115	–	Active	–	–	–	–	–	–	–	–	–	–
COc1ccc(Nc2ccc(CCNC[C@H](O)c3ccc(O)c4[nH]c(=O)ccc34)cc2)cc1-c1ccccc1CN	0.794 nM	2.51 nM	3.16 nM	0.126 nM	20	6.31 nM	–	–	–	–	–	–	–	–	–	–	–
NCCOCCOc1ccc(Nc2ccc(CCNC[C@H](O)c3ccc(O)c4[nH]c(=O)ccc34)cc2)cc1	0.631 nM	7.94 nM	6.31 nM	0.158 nM	95	39.8 nM	–	–	–	–	–	–	–	–	–	–	–
NCCCCOc1ccc(Nc2ccc(CCNC[C@H](O)c3ccc(O)c4[nH]c(=O)ccc34)cc2)cc1	0.631 nM	7.94 nM	5.01 nM	0.126 nM	85	39.8 nM	–	–	–	–	–	–	–	–	–	–	–
O=c1ccc2c([C@@H](O)CNCCc3ccc(Nc4ccc(OCCN5CCNCC5)cc4)cc3)ccc(O)c2[nH]1	1.58 nM	10 nM	10 nM	0.126 nM	116	39.8 nM	–	–	–	–	–	–	–	–	–	–	9.1
CC(C)(N)COc1ccc(Nc2ccc(CCNC[C@H](O)c3ccc(O)c(NC=O)c3)cc2)cc1	3.16 nM	6.31 nM	25.1 nM	0.251 nM	94	39.8 nM	–	–	–	–	–	–	–	–	–	–	–
CC(C)(C)OC(=O)NCCOc1ccc(Nc2ccc(CCNC[C@H](O)c3ccc(O)c4[nH]c(=O)ccc34)cc2)cc1	2.51 nM	12.6 nM	20 nM	0.501 nM	26	12.6 nM	–	–	–	–	–	–	–	–	–	–	–

Reference: ChEMBL document CHEMBL3297645, “Discovery of TD-4306, a long-acting β2-agonist for the treatment of asthma and COPD” (Bioorg Med Chem Lett, 2014)
